Hits are enriched below; roughly 1.2% of the tested compounds scored in any of these assays.
PP5 primary = PP5 phosphatase inhibitors, primary screen, biochemical, fluorescence | 320,000 compounds, 0.18% hits | Serine/threonine-protein phosphatase 5 (Homo sapiens), P53041 | inhibition, % at 6.7 µM | AID 1987, 2009 | purified PP5c, OMFP substrate fluorescence;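 active = inhibition above the campaign's mean inhibition across all tested compounds plus 3 SD, cut at about 9.5% in these data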;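 note: 0% = DMSO only and 100% = 100 µM cantharidin control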
Target sequence (P53041 whole entry, looked up): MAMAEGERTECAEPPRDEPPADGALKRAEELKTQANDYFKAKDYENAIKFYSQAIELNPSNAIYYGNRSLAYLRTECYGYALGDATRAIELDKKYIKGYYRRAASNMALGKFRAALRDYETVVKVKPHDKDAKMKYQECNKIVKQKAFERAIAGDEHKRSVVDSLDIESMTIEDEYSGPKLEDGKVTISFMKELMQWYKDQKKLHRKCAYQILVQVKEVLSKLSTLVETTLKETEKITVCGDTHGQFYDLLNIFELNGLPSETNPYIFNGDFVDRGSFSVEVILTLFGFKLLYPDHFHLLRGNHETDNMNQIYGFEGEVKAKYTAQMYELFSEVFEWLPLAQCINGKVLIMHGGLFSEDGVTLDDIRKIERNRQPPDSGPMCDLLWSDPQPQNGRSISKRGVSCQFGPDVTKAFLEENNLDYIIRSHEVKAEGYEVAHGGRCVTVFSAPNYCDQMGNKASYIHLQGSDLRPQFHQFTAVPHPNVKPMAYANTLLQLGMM
proCasp3 act = activators of human procaspase-3 D3A mutant, primary screen, biochemical, absorbance, PC-3 D3A mutant, single concentration | Caspase-3 (Homo sapiens), P42574 | recombinant procaspase-3 D3A, Ac-DEVD-pNA absorbance 405 nm | activation, % at 8.5 µM | 330,000 compounds, 0.11% hits | AID 463141, 2010;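 active = activation above the mean of all tested compounds plus 3 SD, cut at about 21% in these data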;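 note: 0% = DMSO alone and 100% = DMSO wells spiked with extra 5 µM PC-3 D3A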
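Technique: 405 nm absorbance of p-nitroaniline, reads at 0 and 120 min; Test system: Procaspase-3 D3A mutant; Incubation: 1 h enzyme-compound preincubation, then 2 h substrate reaction, 25 °C; Repeats: singlicate, each compound tested once; Benchmarks: low control DMSO wells, high control DMSO plus 5 µM PC-3 D3A.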
PP1 inh = PP1-alpha phosphatase inhibitors, primary screen, counter-screen for PP5 inhibitor project, biochemical, fluorescence, OMFP substrate, single point | 320,000 compounds, 0.9% hits | inhibition, % at 6.7 µM | Serine/threonine-protein phosphatase PP1-alpha catalytic subunit (Homo sapiens), P62136 | purified PP1alpha | AID 2235, 2010;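 active = inhibition above the mean inhibition of all tested compounds plus 3 SD, computed separately for each screening campaign, cut at about 15% in these data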
procasp7 counter = procaspase-7 activators, primary screen, counter-screen for procaspase-3 activator project, biochemical, absorbance, HTS, human; Caspase-7 (Homo sapiens), P55210; recombinant procaspase-7, Ac-DEVD-pNA absorbance 405 nm; D23A/D198A/D206A triple mutant, cannot self-cleave; scale: DMSO 0, 5 µM enzyme 100; activation, % at 8.5 µM; 330,000 compounds, 0.093% hits;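 active = percent activation above the screen-wide mean plus 3 SD, cut at about 25% in these data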
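System: Uncleavable procaspase-7 mutant enzyme; Amount: 2 µM procaspase-7 mutant as dispensed; Schedule: 1 h compound preincubation, 2 h substrate cleavage, 25 °C; Measured by: 405 nm absorbance of p-nitroaniline; Evaluation: percent activation from buffer-corrected 0–120 min absorbance change; Control set: low DMSO alone, high DMSO plus 5 µM PC-7.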
PP1 inh confirm = PP1 phosphatase inhibitors, confirmation, biochemical, fluorescence, OMFP substrate, triplicate. shares compounds with PP1 inh. purified PP1alpha. AID 2358, 2010. 1,900 compounds, 52% hits. inhibition, % at 6.7 µM;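 active = mean PP1 inhibition above a set limit taken from the earlier primary screen, cut at about 15% in these data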
PP5 inh counter = PP5 phosphatase inhibition by PP1 hits, confirmation, counter-screen for PP1 inhibitor project, biochemical, fluorescence, triplicate; shares compounds with PP1 inh; purified PP5c, OMFP fluorescence; inhibition, % at 6.7 µM; 1,900 compounds, 4% hits; AID 2360, 2010;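 active = mean PP5 inhibition over triplicate wells above about 9.5% taken from the earlier PP1 screen, limit read from the data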
The depositor's hits bear a star; · = no result given.

SMILES	PP5 primary	proCasp3 act	PP1 inh	procasp7 counter	PP1 inh confirm	PP5 inh counter
CCOC(=O)C1CCN(S(=O)(=O)c2c(Cl)ccc3nonc23)CC1	5	3	-5	-9	·	·
CCCOc1ccc(/C=N/Nc2cc(N3CCOCC3)ncn2)c(O)c1	0	-3	27*	-4	23*	-6
COc1ccccc1/C=C/c1ccc2cccc(O)c2n1	2	-2	23*	-4	15	-1
Oc1c(C(c2ccccc2Cl)N2CCCC2)ccc2cccnc12 (stereo unspecified)	-1	1	21*	9	11	0
CCC(=O)Nc1cccc(-n2nnnc2SCC(=O)NCc2ccco2)c1	3	-4	4	-3	·	·
CC1CCC(NC(=O)COC(=O)CNC(=O)c2ccc3ccccc3c2)CC1 (stereo unspecified)	2	-2	0	-6	·	·
CCOC(=O)c1cc(-c2ccncc2)nc2c1c(C)nn2C	1	5	-1	6	·	·
Cc1cc(NC(=O)CSc2nc3c(C)c(C)ccc3cc2C)no1	0	1	-3	-5	·	·
CCCCN(CCCC)S(=O)(=O)c1ccc(C(=O)Nc2nnc(CSC)o2)cc1	0	-2	27*	12	29*	7
COc1ccccc1C(=O)NC(CCSC)C(=O)NNC(=O)c1ccccc1O (stereo unspecified)	0	3	1	5	·	·
Cc1ccc(-c2ccc(SCC(=O)Nc3ccc4c(c3)OCCO4)nn2)cc1	2	2	38*	2	-3	-2
COc1ccc(Cn2c(SCc3ccc(C)cc3)nc3cc(OC)c(OC)cc3c2=N)cc1Cl	6	15	21*	21	5	2
Cc1cccc2c1-c1sc(C(=O)Nc3cccnc3)cc1CO2	3	-3	4	0	·	·
Cc1cc(C)nc(SCc2ccc(C(=O)N/N=C/c3cccc(O)c3O)cc2)n1	2	-2	25*	-7	28*	0
Cc1ccc(Cn2nc(C)c(C(=O)NCC(c3cccs3)N3CCOCC3)c2Cl)cc1 (stereo unspecified)	4	2	-1	4	·	·
CC(=O)NCCC(=O)Nc1cc(S(=O)(=O)N2CCOCC2)ccc1N1CCCC1	0	11	-1	-7	·	·
CCc1sc(C(=O)N2CCc3cc(OC)c(OC)cc3C2CC(=O)O)cc1C (stereo unspecified)	2	2	4	-3	·	·
CC(OC(=O)c1ccc(NC(=O)CC#N)cc1)C(=O)Nc1ccc(Oc2ccccc2)cc1 (stereo unspecified)	0	0	20*	-5	8	-6
COc1cc(C2C(C(=O)c3ccco3)=C(O)C(=O)N2c2cc(C)on2)cc(Br)c1O (stereo unspecified)	0	3	-1	5	·	·
CC(C)(C)OC(=O)C[C@H]1C/C=C\C[C@H](CC(=O)N(CCO)Cc2ccccc2)C(=O)N2CCC[C@H]2COC1=O	·	4	·	4	·	·
COc1ccc(Cc2nnc(NC(=O)C3CC(=O)N(c4ccc(OC)cc4)C3)s2)cc1 (stereo unspecified)	0	5	1	0	·	·
CCN1C[C@@H]2[C@@H]3C(=O)N(C)C(=O)[C@@H]3[C@](C)(C(=O)OC)N2C1=NC	·	-3	·	6	·	·
COc1ccc(CN2c3cc(S(=O)(=O)N4CCOCC4)ccc3N3CCCC32)cc1 (stereo unspecified)	3	-1	-4	8	·	·
COc1ccc(NC(=O)CN(C)C(=O)Cc2n[nH]c(=O)c3ccccc23)cc1	2	16	-2	-3	·	·
CCc1cc(=O)n2[nH]c(-c3ccccc3)c(-c3ccccc3)c2n1	2	-2	22*	-5	21*	-1
SMILES	PP5 primary	proCasp3 act	PP1 inh	procasp7 counter	PP1 inh confirm	PP5 inh counter
COCCNC(=O)CSc1ncnc2sccc12	-2	5	-2	3	·	·
COc1ccc(-c2c(C(F)(F)F)[nH]n3c(=O)cc(-c4ccccc4)nc23)cc1	7	9	25*	15	42*	3
Cc1ccc(S(=O)(=O)N2CCOCC2)cc1NC(=O)CSc1nc2ccccc2c(=O)n1Cc1ccccc1	-1	0	4	1	·	·
CCOc1ccc(N=C2NC(=O)/C(=C/C(=O)OC)S2)cc1	0	7	0	-3	·	·
O=C(COC(=O)/C=C/c1ccccc1)Nc1nnc(-c2ccccc2)o1	0	-2	24*	-2	30*	-4
O=C1OC(=O)C2C1[C@@H]1CC[C@H]2O1 (stereo partly specified)	77*	7	79*	5	66*	69*
COc1ccc([N+](=O)[O-])cc1NC(=S)NC(C)=O	-2	5	-3	-3	·	·
O=C(CSc1ccc(Cl)cc1)N/N=C/c1ccc([N+](=O)[O-])o1	3	2	2	13	·	·
NC(=O)c1ccc(NC(=O)COC(=O)/C=C/c2cn(-c3ccccc3)nc2-c2cccnc2)cc1	2	10	23*	10	19*	-1
COC(=O)CCC(=O)OC1(C)C(=O)C2=CN(c3ccccc3)C(c3ccc(OC)cc3)=CC2=C(Br)C1=O (stereo unspecified)	2	-14	22*	-22	12	25*
COc1ccc(S(=O)(=O)c2c(C)c(NS(=O)(=O)c3ccccc3)cc(C)c2O)cc1	4	0	21*	1	0	1
CCOc1ccccc1N1CCN(CC(=O)Nc2ccnn2C2CCCC2)CC1	5	-2	0	19	·	·
CC1(c2ccc(Cl)cc2)NC(=O)N(CC(=O)Nc2ccc(N3CCCCC3)cc2)C1=O (stereo unspecified)	-2	-2	39*	-5	4	-2
COc1ccc(CN2C(=O)Cc3c2nc(N)c2c(N)nc(N4CCCCC4)c(C#N)c32)cc1	8	-13	26*	-10	34*	52*
CC1(c2ccccc2)CC(C)(C)N2C(=O)C(=O)c3cccc1c32 (stereo unspecified)	0	0	24*	-1	18*	-2
COc1cc2c(cc1OC)CN(c1nc(CN3CCCCC3)nc3sc4c(c13)CCCC4)CC2	4	-7	18*	2	-2	-5
O=C1NC(Cc2ccccc2)c2nc3cc(F)ccc3c(=O)n2-c2ccccc21 (stereo unspecified)	·	3	·	-7	·	·
COC(=O)c1sc(NC(=O)c2c(C)noc2C)nc1C	2	5	-2	5	·	·

Compound activity as filed in PubChem BioAssay.
